ChEMBL document CHEMBL1157459 (J Med Chem, 2008)
One block for each compound: values may come before it. Active and inactive are the calls of the source. The calls are words filed in the database; no cut-off is given here.

Assays:
[1] = molecular target: T1, Gamma-aminobutyric acid receptor subunit rho-1 (Homo sapiens, UniProt P24046); assay: Antagonist activity at human GABAc Rho1 receptor expressed in Xenopus oocytes assessed as whole cell current production by two electrode voltage clamp method; type: functional, cell-based; details: for Kb: Oocyte
[2] = molecular target: T2, Gamma-aminobutyric acid type B receptor subunit 1 (Homo sapiens, UniProt Q9UBS5); assay: Agonist activity at human GABAb 1A/2 receptor expressed in Xenopus oocytes assessed as whole cell current production by two electrode voltage clamp method; type: functional, cell-based, Oocyte
[3] = molecular target: T3, GABA-A receptor; agonist GABA site (Homo sapiens) (UniProt P14867+P47870+P28472+P48169+P34903+P18505+P47869+P31644+Q16445); assay: Activity at human alpha-1-beta-2-gamma-2L GABAA receptor expressed in Xenopus oocytes assessed as inhibition of current production at 600 uM by two electrode voltage clamp method relative to GABA; type: cell-based; details: Oocyte
[4] = molecular target: T2, Gamma-aminobutyric acid type B receptor subunit 1; assay: Intrinsic activity at human GABAb 1A/2 receptor expressed in Xenopus oocytes assessed as maximum whole cell current production by two electrode voltage clamp method relative to GABA; type: cell-based; details: Oocyte
Procedure, shortened: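 Human GABA-B(1A/2) receptors expressed from cRNA (50 ng/50 nL) in Xenopus oocytes held 1-5 days at 18 °C. Voltage clamp at -60 mV in high-K+ buffer (45 mM KCl, 45 mM NaCl, 1 mM MgCl2, 1.8 mM CaCl2, 5 mM HEPES). Responses normalised to the maximal response to 600 µM GABA. Imax and EC50 taken from concentration-response fits. Mean ± SEM, n = 3-5 oocytes.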

[5] = molecular target: T3, GABA-A receptor; agonist GABA site (Homo sapiens); assay: Agonist activity at human alpha-1-beta-2-gamma-2L GABAA receptor expressed in Xenopus oocytes assessed as inhibition of current production by two electrode voltage clamp method; type: functional, cell-based; details: Oocyte
[6] = molecular target: T2, Gamma-aminobutyric acid type B receptor subunit 1; assay: Activity at human GABAb 1A/2 receptor expressed in Xenopus oocytes assessed as whole cell current production at 600 uM by two electrode voltage clamp method; type: cell-based; details: Oocyte
[7] = molecular target: T1, Gamma-aminobutyric acid receptor subunit rho-1; assay: Antagonist activity at human GABAc Rho1 receptor expressed in Xenopus oocytes assessed as whole cell current production at 600 uM by two electrode voltage clamp method; type: functional, cell-based; details: Oocyte
[8] = molecular target: T1, Gamma-aminobutyric acid receptor subunit rho-1; assay: Agonist activity at human GABAc Rho1 receptor expressed in Xenopus oocytes assessed as whole cell current production by two electrode voltage clamp method; type: functional, cell-based, Oocyte

T1 sequence (P24046 whole entry): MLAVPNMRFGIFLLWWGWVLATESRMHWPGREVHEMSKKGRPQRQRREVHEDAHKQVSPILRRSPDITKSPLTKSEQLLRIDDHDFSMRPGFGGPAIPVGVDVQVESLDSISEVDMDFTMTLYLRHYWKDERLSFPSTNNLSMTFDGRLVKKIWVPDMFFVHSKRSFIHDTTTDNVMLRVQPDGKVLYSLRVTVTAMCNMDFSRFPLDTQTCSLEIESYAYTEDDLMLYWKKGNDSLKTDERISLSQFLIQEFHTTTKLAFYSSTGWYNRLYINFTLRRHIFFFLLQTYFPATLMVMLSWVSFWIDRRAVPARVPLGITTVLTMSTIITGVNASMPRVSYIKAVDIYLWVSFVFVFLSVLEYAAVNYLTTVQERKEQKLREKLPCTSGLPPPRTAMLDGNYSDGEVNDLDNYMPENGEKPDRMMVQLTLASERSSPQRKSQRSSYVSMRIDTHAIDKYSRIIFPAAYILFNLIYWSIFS
T2 sequence (Q9UBS5 whole entry): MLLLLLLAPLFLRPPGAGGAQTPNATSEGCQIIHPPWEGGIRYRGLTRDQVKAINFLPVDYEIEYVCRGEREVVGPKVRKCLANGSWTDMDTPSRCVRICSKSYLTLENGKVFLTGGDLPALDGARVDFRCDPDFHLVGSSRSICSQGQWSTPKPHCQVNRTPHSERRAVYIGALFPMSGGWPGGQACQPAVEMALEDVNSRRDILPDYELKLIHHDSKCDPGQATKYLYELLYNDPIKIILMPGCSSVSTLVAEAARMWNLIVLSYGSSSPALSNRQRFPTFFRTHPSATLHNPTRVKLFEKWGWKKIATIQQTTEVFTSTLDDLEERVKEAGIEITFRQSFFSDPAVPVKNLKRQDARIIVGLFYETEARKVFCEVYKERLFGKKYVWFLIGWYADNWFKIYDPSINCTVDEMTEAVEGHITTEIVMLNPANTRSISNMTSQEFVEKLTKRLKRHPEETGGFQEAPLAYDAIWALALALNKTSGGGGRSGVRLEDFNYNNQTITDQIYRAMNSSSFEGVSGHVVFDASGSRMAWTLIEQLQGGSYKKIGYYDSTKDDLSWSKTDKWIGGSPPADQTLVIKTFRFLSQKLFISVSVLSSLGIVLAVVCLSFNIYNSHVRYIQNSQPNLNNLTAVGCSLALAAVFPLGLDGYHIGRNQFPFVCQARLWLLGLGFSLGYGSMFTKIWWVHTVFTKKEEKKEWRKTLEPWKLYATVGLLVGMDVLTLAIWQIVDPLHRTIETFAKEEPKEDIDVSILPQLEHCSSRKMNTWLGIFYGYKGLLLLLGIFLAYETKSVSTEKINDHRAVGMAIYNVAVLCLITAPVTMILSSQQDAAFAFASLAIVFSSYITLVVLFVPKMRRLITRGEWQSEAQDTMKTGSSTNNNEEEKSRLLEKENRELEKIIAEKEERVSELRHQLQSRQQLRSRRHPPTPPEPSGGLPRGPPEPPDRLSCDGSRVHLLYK

Kb [1]: 20 µM
SMILES: NCCCCC(=O)O

SMILES: CP(=O)(O)C1=CCNCC1
EC50 [2]: 500 µM | Kb [1]: 2.1 µM

SMILES: O=[Se](O)C1CCNCC1
Kb [1]: 0.95 µM

Kb [1]: 6.6 µM
SMILES: CP(=O)(O)[C@H]1CC[C@H](N)C1

SMILES: CCCCP(=O)(O)C1=CC[C@H](N)C1
inhibition [3]: 24.2% | Kb [1]: 4.97 µM

Kb [1]: 6.1 µM
SMILES: N[C@H]1CC=C(C(=O)O)C1 (stereo in doubt; (S-6))

SMILES: CP(=O)(O)C1=CC[C@H](N)C1
Imax [4]: 75.9% | inhibition [3]: 4.1% | EC50 [2]: 52.2 µM | Kb [1]: 0.78 µM

inhibition [3]: 64.1% | Kb [1]: 48.6 µM
SMILES: NC1CC=C(P(=O)(O)Cc2ccccc2)C1 (racemic)

SMILES: CC(C)P(=O)(O)C1=CCC(N)C1 (racemic)
inhibition [3]: 8.8% | Kb [1]: 13.1 µM

ED50 [5]: 1.1 µM | Kb [1]: 6 µM
SMILES: N[C@H]1CC=C(C(=O)O)C1 (stereo in doubt; 6)

SMILES: CP(=O)(O)[C@H]1C[C@@H](N)C1
Activity [6]: inactive | IC50 [1]: > 100 µM

Activity [6]: inactive | Activity [7]: inactive
SMILES: CP(=O)(O)[C@]1(O)C[C@H](N)C1

SMILES: CP(=O)(O)/C=C\CN
Kb [1]: 38.9 µM

Kb [1]: 1.1 µM
SMILES: CP(=O)(O)[C@@H]1CC[C@H](N)C1

Activity [6]: inactive | Activity [7]: inactive
SMILES: CP(=O)(O)[C@]1(O)C[C@@H](N)C1

EC50 [8]: 9 µM
SMILES: NC[C@@H]1C[C@H]1C(=O)O

IC50 [1]: > 800 µM
SMILES: NC[C@@H]1C[C@@H]1C(=O)O

SMILES: CCCCP(=O)(O)C1=CC[C@@H](N)C1
Activity [3]: inactive | Kb [1]: 59.3 µM

SMILES: CP(=O)(O)C1=CCC(N)C1 (racemic)
Imax [4]: 56.4% | inhibition [3]: 6.2% | EC50 [2]: 51 µM | Kb [1]: 1.84 µM

SMILES: CP(=O)(O)C1=CC[C@@H](N)C1
Imax [4]: 52.3% | Activity [3]: inactive | EC50 [2]: 71.9 µM | Kb [1]: 18.9 µM

SMILES: CP(=O)(O)[C@H]1C[C@H](N)C1
Activity [6]: inactive | IC50 [1]: > 100 µM

SMILES: CCP(=O)(O)C1=CCC(N)C1 (racemic)
inhibition [3]: 5.2% | Kb [1]: 3.53 µM

SMILES: CCCCP(=O)(O)C1=CCC(N)C1 (racemic)
inhibition [3]: 23.2% | Kb [1]: 7.24 µM

SMILES: Oc1noc2c1CCNC2
Kb [1]: 32 µM

EC50 [8]: 0.4 µM
SMILES: NC/C=C/C(=O)O [t-4-AMINOCROTONIC ACID (TACA)]

IC50 [1]: 12.9 µM
SMILES: NCC(=O)CCC(=O)O [AMINOLEVULINIC ACID]

SMILES: CP(=O)(O)C1CCNCC1
Kb [1]: 6 µM

SMILES: O=C(O)Cc1c[nH]cn1
Kb [1]: 1.7 µM

EC50 [8]: 59 µM
SMILES: NC[C@H]1C[C@@H]1C(=O)O

EC50 [8]: 40 µM
SMILES: NC[C@H]1C[C@H]1C(=O)O

Kb [1]: 6.6 µM
SMILES: CP(=O)(O)[C@@H]1CC[C@@H](N)C1

Kb [1]: 1.1 µM
SMILES: CP(=O)(O)[C@H]1CC[C@@H](N)C1

SMILES: NCc1cc(=O)[nH]o1 [MUSCIMOL]
EC50 [8]: 1.4 µM
